CHRM5 antagonist = blocks acetylcholine activation of human M5 receptor; CHO-hM5 cells, Fluo-8 calcium fluorescence, ACh EC80; P08912; inhibition, % at 3 µM; 360,000 compounds, 0.59% hits; AID 624040;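 active means inhibition above a per-plate cutoff, the mean of that plate's test compounds plus 3 SD, cut at about 27% in these data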;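 further: 0% = acetylcholine EC80 with DMSO and 100% = DMSO without agonist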
Target sequence (P08912 whole entry, looked up): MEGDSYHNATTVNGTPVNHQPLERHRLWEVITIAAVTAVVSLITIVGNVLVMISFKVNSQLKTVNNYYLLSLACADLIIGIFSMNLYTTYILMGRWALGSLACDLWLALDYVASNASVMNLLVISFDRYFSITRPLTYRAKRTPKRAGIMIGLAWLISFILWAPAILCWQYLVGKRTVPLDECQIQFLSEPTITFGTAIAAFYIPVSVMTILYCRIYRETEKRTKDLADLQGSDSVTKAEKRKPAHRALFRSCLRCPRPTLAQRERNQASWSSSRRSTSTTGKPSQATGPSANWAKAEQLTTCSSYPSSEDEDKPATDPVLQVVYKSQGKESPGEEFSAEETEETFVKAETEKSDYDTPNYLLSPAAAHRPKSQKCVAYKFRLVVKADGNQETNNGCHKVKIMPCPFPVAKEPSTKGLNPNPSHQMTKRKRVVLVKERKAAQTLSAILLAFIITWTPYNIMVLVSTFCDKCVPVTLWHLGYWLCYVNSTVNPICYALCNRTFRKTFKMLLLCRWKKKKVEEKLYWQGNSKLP
CHRM4 antagonist = blocks acetylcholine activation of human M4 receptor; P08173; CHO-hM4 cells, ACh EC80, Fluo-8 calcium fluorescence; inhibition, % at 3 µM; 360,000 compounds, 0.73% hits; AID 624125;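 active means inhibition above its plate's cutoff, the mean inhibition of sample wells plus 3 SD, cut at about 27% in these data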;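 further: 0% = acetylcholine EC80 with DMSO and 100% = DMSO without agonist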
M4 PAM = potentiates acetylcholine response at human M4 receptor; P08173; 360,000 compounds, 0.4% hits; activation, % at 3 µM; CHO-K1 hM4/Gqi5, Fluo-8 calcium fluorescence, ACh EC20; 0% = ACh EC20, 100% = maximal ACh;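 active means activation above its plate's cutoff, the mean activation of sample wells plus 3 SD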
M4 ag = CHRM4 agonism in calcium assay; AID 624127; CHO-K1 hM4/Gqi5, Fluo-8 calcium fluorescence; vehicle 0%, full acetylcholine response 100%; 360,000 compounds, 0.14% hits; activation, % at 3 µM;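 active means activation above the run mean over all test wells plus 3 SD, cut at about 32% in these data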;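 further: peak over basal fluorescence ratio per well then scaled between controls; 0% = DMSO wells and 100% = acetylcholine at EC100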
M5 ag = agonists of human muscarinic M5 receptor (CHRM5); P08912; CHO-K1 hM5 cells, Fluo-8 calcium fluorescence; 0% DMSO wells, 100% maximal acetylcholine response; activation, % at 3 µM; 360,000 compounds, 0.19% hits;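 active means activation above the run's mean over test compounds plus 3 SD, cut at about 23% in these data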;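 further: signal is peak over basal fluorescence ratio across the kinetic read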
CHRM5 PAM = positive allosteric modulators of human muscarinic M5 receptor; activation, % at 3 µM; CHO-K1 hM5, Fluo-8 calcium, ACh EC20 PAM; 0% = ACh EC20, 100% = ACh EC100; 360,000 compounds, 0.3% hits; AID 624038;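 active means activation above the run cutoff, the mean activation of all test compounds plus 3 SD, cut at about 18% in these data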
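System: CHO-K1 hM5 cells. Reagent: acetylcholine, EC20 level. Compound dosing: single dose, 3 µM nominal final test concentration. Timing: Post-acetylcholine fluorescence recording 140 s. Detection: Fluo-8 calcium fluorescence. Read-out: % activation, ACh-normalized. Benchmarks: ACh EC20 and EC100 wells. Repeats: singlicate, one well per test compound.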
* marks the source's active call; other numbers are inactive results; ! = not active in a repeat. A selection: hits, their analogues and other compounds. The true share with any hit is near 1.9%.

SMILES	CHRM5 antagonist	CHRM4 antagonist	M4 PAM	M4 ag	M5 ag	CHRM5 PAM
CCCCCC(C)NC(=O)CN1C(=O)NC(C)(c2ccc3ccccc3c2)C1=O (stereo unspecified)	-10	-15	23*	4	0	4
C#CC1(O)CCC2C3CCC4=Cc5oncc5CC4(C)C3CCC21C (stereo unspecified)	1	-23	-5	9	1	-10
C#C[C@]1(OC(C)=O)CCC2C3CCC4=CC(=O)CC[C@@H]4C3CC[C@@]21C (stereo partly specified)	3	-9	-7	13	27*	-17
CC1(c2nnnn2-c2ccc3c(c2)OCCO3)CCC(=O)N1CC1CCCCC1 (stereo unspecified)	5	-6	6	2	0	0
COc1ccc(-c2cc(C(=O)N3CCN(c4ccccc4)CC3)c3ccccc3n2)cc1	18	1	-8	11	0	-16
COc1cc(/C=C2\SC(=O)N(c3cccc(Cl)c3)C2=O)cc([N+](=O)[O-])c1O	-8	-9	23*	0	0	11
Cc1c(P(=S)(c2ccccc2)c2ccccc2)[n+]2ccccc2n1CCc1ccccc1	12	56*	-15	1	-4	-7
O=[N+]([O-])c1c(Nc2ccccc2O)cc(Cl)c2nonc12	21	33*	-3	-2	-11	8
O=C1c2cccc3c(N4CCCCC4)ccc(c23)C(=O)N1c1cccc(O)c1	37*	36*	-24	41*	141*	-19
O=C(O)COc1cccc2ccccc12	-2	-2	3	1	3	-3
CCN(CC)CCCCN1c2ccccc2Sc2ccccc21	88*	73*	-17	10	-4	-22
COc1ccc(-c2c[n+](CC(=O)OC3CC(C)CCC3C(C)C)c3n2CCC3)cc1 (stereo unspecified)	65*	34*	-24	1	-15	-31
O=C(CCc1ccccc1)N1CCN(c2ccc([N+](=O)[O-])cc2)CC1	2	-1	29*	10	1	-4
O=C(CNC(=O)Cc1ccccc1)N=Nc1c(O)n(Cc2ccc3c(c2)OCO3)c2ccccc12	-4	-18	21*	1	-4	11
COc1ccc(Cl)cc1NC(=O)CN(C)C(=O)c1cc2c(s1)CCCC2	4	-14	-3	5	-3	-9
Cn1cc(CN2CCC(n3nccc3NC(=O)CCOc3ccccc3)CC2)cn1	29*	-10	-4	1	-4	-8
CCOC(=O)N1CCC(N2CCN(Cc3ccc(F)c(F)c3)C(CCO)C2)CC1 (stereo unspecified)	-2	-1	2	1	-9	3
CC1(c2ccc(OC(F)F)cc2)NC(=O)N(CC(=O)Nc2cccnc2Cl)C1=O (stereo unspecified)	8	8	-6	28	43*	-12
CCc1nc2c(OCC(=O)N3CCOCC3)cccn2c1N(C=O)Cc1ccccc1	-12	-12	5	1	-1	1
CCCC(=O)OCCNc1cc(Sc2nc3ccccc3[nH]2)c2nonc2c1[N+](=O)[O-]	34*	55*	-14	4	-4	-2
O=C(Nc1cccc(C(F)(F)F)c1)Nc1ccc2nc([C@@H]3O[C@H](CO)[C@@H](O)[C@H](O)[C@H]3O)[nH]c2c1	0	-14	3	1	1	3
COc1ccc(-c2cnc3c(NC=O)cc(-c4cccc(NS(C)(=O)=O)c4)cn23)cc1OC	4	-10	-4	2	-2	-9
CCN(CC)CCOC(=O)C(Cc1ccco1)Cc1cccc2ccccc12 (stereo unspecified)	28*	17	-15	12	-16	-27
CNCCCC12CCC(c3ccccc31)c1ccccc12	33*!	28*!	-18	9	2	-18
Cc1cc(O)c(-c2cc(O)c(C)cc2O)cc1O	5	28*	-7	2	0	-5
SMILES	CHRM5 antagonist	CHRM4 antagonist	M4 PAM	M4 ag	M5 ag	CHRM5 PAM
CN(CCC1CCOCC1)C(=O)CC1C(=O)NCCN1Cc1ccccc1F (stereo unspecified)	-10	-6	17	0	-3	9
CC(=O)Nc1ccc(S(=O)(=O)N2CCC(C(=O)NCCC(=O)Nc3ccccc3)CC2)cc1	-19	-23	8	2	-2	20*
CCN(CC)S(=O)(=O)c1ccc(S(=O)(=O)N2CCN(C(=O)c3ccco3)CC2)cc1	14	29*	23	1	0	4
COC(=O)NNC(=O)c1ccc(Cl)cc1Cl	-2	3	-3	0	1	1
CCN(CC)CC#CCOC(c1ccccc1)c1ccccc1	22	30*	-24	-1	-13	-32
CN(C)C(=O)Cn1cc(S(=O)(=O)Cc2ccccc2)c2ccccc21	8	9	-4	3	-2	-4
OC(COc1ccccc1)CN1CCN(C(c2ccccc2)c2ccccc2)CC1 (stereo unspecified)	17	17	-13	-1	-25	-32
O=c1[nH]nnc2c1ncn2C1OC(CO)C(O)C1O (stereo unspecified)	-4	1	7	1	4	-4
Cc1cc(C)cc(Cn2cc(CN3CC(N(C)C)CS3(=O)=O)nn2)c1 (stereo unspecified)	15	1	7	1	0	-4
COc1cc(C(=O)NCC(c2cccs2)N2CCOCC2)ccc1OCc1ccc(Cl)cc1 (stereo unspecified)	10	-8	-8	11	8	-6
CN(C)CC/C=C1/c2ccccc2Sc2ccc(Cl)cc21	99*	99*	-19	9	1	-18
Cc1ccccc1NC(=O)CC1SC(=NC2CCCCC2)NC1=O (stereo unspecified)	-5	-1	4	1	-3	-2
O=C(c1ccccc1)c1ccc(C(=O)N2CCCC(C(F)(F)F)C2)cc1 (stereo unspecified)	6	-1	2	4	1	-7
CC(OC(=O)Cc1n[nH]c(=O)c2ccccc12)C(=O)Nc1cc(Cl)cc(Cl)c1 (stereo unspecified)	0	0	-4	0	2	-6
Cc1cccc(CS(=O)(=O)c2cn(CC(=O)N3CCOCC3)c3ccccc23)c1	-11	-10	7	7	-4	-3
Cc1ccc2c(c1)C(=O)C(=O)N2Cc1ccc(Cl)cc1	0	1	-4	8	34*	-3
CCc1ccc(NC(=O)c2nc(S(=O)(=O)Cc3ccccc3)ncc2Cl)cc1	20	68*	-12	3	-6	-8
CCCCN(C1CCS(=O)(=O)C1)S(=O)(=O)c1ccc(OC)cc1 (stereo unspecified)	1	3	-3	1	0	-3
COC(=O)CCCCC1SCC2NC(=O)NC21 (stereo unspecified)	-2	-8	5	1	-2	23*
